An excerpt weighted towards active compounds, which were near 1.5% of everything screened.
CXCR6 block – CXCR6 receptor inhibitors, primary screen, cell-based, beta-arrestin, luminescence, CHO-K1 PathHunter, 1536-well | C-X-C chemokine receptor type 6 (Homo sapiens), O00574 | inhibition, % at 20 µM | 0.36% of 360,000 active; in the data active means inhibition above about 34%, passing the limit was not always enough;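 further: antagonist mode with CXCL16 agonist at 10 nM final; 0% = 10 nM CXCL16 with DMSO and 100% = unstimulated wells without agonist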
CCR6 antagonist – CCR6 receptor antagonists, primary screen, cell-based, CHO-K1, luminescence, beta-arrestin, uHTS; AID 493098, 2011; C-C chemokine receptor type 6 (Homo sapiens), P51684; CHO-K1 CCR6 PathHunter beta-arrestin, CCL20-stimulated; inhibition, % at 20 µM; 0.49% of 340,000 active;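 active means compounds whose inhibition of the agonist-driven luminescence signal at 20 µM reaches about 50%, limit read from the data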;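 further: cells stimulated with CCL20 at 14 nM final; plate controls were DMSO with CCL20 for no effect and DMSO without agonist for full effect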
Target sequence (P51684 whole entry, looked up): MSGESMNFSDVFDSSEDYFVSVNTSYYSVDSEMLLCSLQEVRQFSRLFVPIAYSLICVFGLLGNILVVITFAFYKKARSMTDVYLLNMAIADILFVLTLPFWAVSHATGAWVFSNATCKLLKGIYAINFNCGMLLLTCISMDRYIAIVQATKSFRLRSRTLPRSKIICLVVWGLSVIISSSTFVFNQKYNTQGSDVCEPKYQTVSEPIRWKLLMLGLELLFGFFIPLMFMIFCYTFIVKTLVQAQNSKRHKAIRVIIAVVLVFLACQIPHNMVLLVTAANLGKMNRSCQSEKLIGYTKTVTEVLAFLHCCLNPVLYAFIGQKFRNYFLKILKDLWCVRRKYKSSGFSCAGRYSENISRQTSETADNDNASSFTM
APJ antag – antagonists of human apelin receptor APJ, primary screen, CHO-K1 cells, beta-arrestin complementation, luminescence. 0.32% of 330,000 active. inhibition, % at 20 µM. P35414. AID 2521, 2010;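 active means inhibition above about 40% at 20 µM, limit read from the data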;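 further: cells challenged with 10 nM apelin-13 agonist together with compound; plate controls were apelin-13 plus DMSO wells for no effect and DMSO wells lacking apelin-13 for full effect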
EBI2 block – EBI2 receptor antagonists, beta-arrestin recruitment, primary screen, cell-based, luminescence, 7a,25-OHC stimulation, uHTS | inhibition, % at 5 µM | 0.81% of 360,000 active | G-protein coupled receptor 183 (Homo sapiens), P32249 | 7a,25-OHC stimulated | AID 651636, 2012; in the data active means inhibition above about 38%;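 further: enzyme fragment complementation signal reports receptor beta-arrestin coupling in cells; 0% = agonist plus DMSO wells and 100% = wells without agonist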
APJ agonist – agonists of human apelin receptor APJ, primary screen, CHO-K1 cells, PathHunter beta-arrestin, luminescence | P35414 | 0% DMSO wells, 100% apelin | activation, % at 20 µM | 0.11% of 330,000 active | AID 2520, 2010;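 active means activation more than six SD over the plate average, tested at 20 µM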;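 further: 0% = DMSO alone and 100% = apelin-13 at 10 nM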
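Material: CHO-K1 APJ beta-arrestin complementation cell line; Input: cell density 1000 per well; Incubation: compound stimulation 90 min at 25 °C, detection 60 min; Signal: luminescence from split beta-galactosidase complementation, Galacton Star/Emerald II substrate; Controls: DMSO-only wells as negative, 10 nM Apelin-13 as positive control.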
APJ ag conf – agonists of human apelin receptor APJ, confirmation, cell-based, single concentration, CHO-K1, beta-arrestin, luminescence. shares compounds with APJ agonist. activation, % at 20 µM. 10% of 310 active. CHO-K1 APJ PathHunter beta-arrestin;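 active means activation above 40%, taking the highest of four retests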;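 further: plate controls were DMSO wells for no effect and apelin-13 at 10 nM for full effect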
APJ antag conf – APJ antagonists blocking beta-arrestin recruitment, confirmation, cell-based, luminescence, single concentration, uHTS hits; shares compounds with APJ antag; antagonist mode; inhibition, % at 20 µM; 66% of 950 active; AID 2766, 2010; in the data active means inhibition above about 50%
Active calls of the source: *.

O=C(CCl)c1ccc2[nH]c(=O)oc2c1 was read as CXCR6 block 7.9, CCR6 antagonist 7.2, APJ antag 83.5*, EBI2 block 1.7, APJ agonist -13.8 and APJ antag conf 20.1.
For Cc1ccc(C(=O)CNc2cc(C)ccc2C)cc1 the results were CXCR6 block 31.5, CCR6 antagonist 72.5*, APJ antag 43.3*, EBI2 block 21.0, APJ agonist -15.5 and APJ antag conf 117.6*.
CCc1nc2ccc(C(=O)Nc3ccc(OC)c(OC)c3)cn2c1N(C)CCC(C)C was read as CXCR6 block 2.3 and EBI2 block 2.1.
`Cc1ccc(C)c(NC(=O)/C(C#N)=C/c2ccc(Sc3nncn3C)c([N+](=O)[O-])c2)c1` gave APJ antag -5.3, APJ agonist 44.5* and APJ ag conf 36.5.
Screening Cc1ccc(S(=O)(=O)C[C@@H]2OC[C@H](CO)N2S(=O)(=O)c2ccc(C)cc2)cc1 returned EBI2 block -0.9.
COc1cc(CNc2ccc3[nH]c(=O)[nH]c3c2)cc(Br)c1OCc1ccc(F)cc1 was read as CXCR6 block 1.2, CCR6 antagonist -2.1, APJ antag -16.5, EBI2 block -4.4 and APJ agonist 2.7.
`Cc1ncc(CO)c(/C=N/Nc2ccc(C(F)(F)F)cn2)c1O` gave CXCR6 block 48.2*, CCR6 antagonist 69.4*, APJ antag 62.7*, EBI2 block 11.3, APJ agonist -12.4 and APJ antag conf 89.3*.
Screening CC1(O)CC(c2ccc(Cl)cc2)=NN1C(=O)c1ccc([N+](=O)[O-])cc1 (configuration not stated) returned CXCR6 block 16.8, CCR6 antagonist 68.0*, APJ antag 40.9*, EBI2 block 20.3, APJ agonist -8.3 and APJ antag conf 69.9*.
`COn1c(-c2ccccc2)nc2c1CCc1c-2no[n+]1[O-]` gave CXCR6 block 4.7, CCR6 antagonist 2.1, APJ antag 1.1, EBI2 block -7.7 and APJ agonist 0.9.
Screening O=C(CNc1ccccc1C(=O)O)c1ccccc1 returned CXCR6 block 68.2*, CCR6 antagonist 79.1*, APJ antag 41.1*, EBI2 block 1.3, APJ agonist -14.0 and APJ antag conf 149.4*.
CCc1nc2c(OCc3ccc(Cl)cc3)cccn2c1N(C=O)Cc1ccc(OC)cc1 was read as CXCR6 block 0.1 and EBI2 block 2.9.
Screening Cc1cc(NC(=O)CCN2C(=O)C3C4CCC(C4)C3C2=O)c(C)cc1Br (configuration not stated) returned CXCR6 block -9.8, CCR6 antagonist -5.9, APJ antag 12.2, EBI2 block 8.3 and APJ agonist -2.7.
For CCOC(=O)C1C(C(=O)OCC)C(C)(C)C1N(C)C (configuration not stated) the results were CXCR6 block -13.1 and EBI2 block -13.0.
For COC(=O)[C@H]1C[C@H](OC(=O)NCc2ccccc2F)[C@@]2(O)CN(S(=O)(=O)c3ccc(C)cc3)CC2[C@H]1C(=O)OC (some centres not stated) the results were CXCR6 block -7.1 and EBI2 block 2.3.
`CCCCCCCCCn1c2c(c(=N)c3c1CCC3)CCCC2` gave CXCR6 block -15.4, CCR6 antagonist 16.4, APJ antag 41.3*, EBI2 block -14.6, APJ agonist 10.5*, APJ ag conf 7.1 and APJ antag conf 38.2.
For CC(CC(=O)N1CCN(c2cccc(Cl)c2)CC1)S(=O)(=O)c1ccc2c(c1)NC(=O)CO2 (configuration not stated) the results were CXCR6 block 4.2, CCR6 antagonist -6.5, APJ antag -49.8, EBI2 block 0.7, APJ agonist 32.8* and APJ ag conf 26.1.
Screening COc1ccc(/C=N/NC(=O)CN(C)S(=O)(=O)c2ccc(NC(C)=O)cc2)cc1 returned CXCR6 block 0.4, CCR6 antagonist 5.2, APJ antag -9.6, EBI2 block -6.1 and APJ agonist -1.0.
Screening COC(=O)C1=C(Cn2cnc3ccccc32)NC(=O)NC1c1cc(C)ccc1C (configuration not stated) returned CXCR6 block 3.3, CCR6 antagonist 14.1, APJ antag 46.0*, EBI2 block -29.3, APJ agonist 76.1*, APJ ag conf 62.0* and APJ antag conf 29.2.
`COc1cccc2cc(C(=O)C3=C(O)C(=O)N(CCN4CCOCC4)C3c3cccs3)oc12` (configuration not stated) gave CXCR6 block 4.5, CCR6 antagonist 13.1, APJ antag 56.3*, EBI2 block 5.5, APJ agonist -11.6 and APJ antag conf 11.9.
For COc1ccc(NC(=S)N2CCC(C(O)(c3ccccc3)c3ccccc3)CC2)cc1 the results were CXCR6 block 3.8, CCR6 antagonist 18.5, APJ antag 19.6, EBI2 block 21.0 and APJ agonist -0.7.
`O=C(O)c1ccccc1N=Nc1c(O)[nH]c2ccc([N+](=O)[O-])cc12` gave CXCR6 block 28.4, CCR6 antagonist 38.8, APJ antag 41.9*, EBI2 block 10.8, APJ agonist -3.8 and APJ antag conf 52.8*.
For CC1CCCN(S(=O)(=O)c2ccc(NC(=O)CNC3CCCC3)cc2)C1 (configuration not stated) the results were CXCR6 block -1.1, CCR6 antagonist 14.6, APJ antag 8.7, EBI2 block -7.7 and APJ agonist -2.8.
CN1CCN(c2ccc(NC(=O)COc3ccccc3[N+](=O)[O-])cc2)CC1 was read as CXCR6 block 7.0, CCR6 antagonist -2.9, APJ antag -0.7, EBI2 block -8.1 and APJ agonist -1.3.
For CCCCOCCCNC(=O)C[C@@H]1C[C@@]2(C(=O)OC)CCCCC=C2N(Cc2ccco2)C1=O the results were CXCR6 block -0.3 and EBI2 block -2.4.
Screening O=c1[nH]c2ccc(Br)cc2o1 returned CXCR6 block -1.3, CCR6 antagonist 6.7 and EBI2 block 6.1.
CC(=O)c1ccc(NC(=O)CCC(=O)OCC(=O)c2cccc([N+](=O)[O-])c2)cc1 was read as CXCR6 block 21.9, CCR6 antagonist 54.9*, APJ antag 43.1*, EBI2 block 1.9, APJ agonist -14.2 and APJ antag conf 76.8*.
`CC(C)C(NC(=O)C1CCCCC1)C(=O)NCCc1ccccc1` (configuration not stated) gave CXCR6 block 28.1, CCR6 antagonist 31.3, APJ antag 41.3*, EBI2 block 8.7, APJ agonist -5.6 and APJ antag conf 42.6.
`N/C(=N\OC(=O)c1ccc(Cl)c([N+](=O)[O-])c1)c1ccccn1` gave CXCR6 block -21.1, CCR6 antagonist -17.8, APJ antag -43.1, EBI2 block 23.1, APJ agonist 17.4* and APJ ag conf 6.6.

Source: PubChem BioAssay
